In the library only some 4% were active in any assay of this set; here they are far more common.
PHOSPHO1 block = PHOSPHO1 (human) inhibition. hit rate 1.1% among 290,000. AID 1565. recombinant PHOSPHO1, absorbance phosphatase assay. inhibition, % at 13.3 µM. Q8TCT1; in the data active means inhibition above about 60%
Target sequence (Q8TCT1 whole entry, looked up): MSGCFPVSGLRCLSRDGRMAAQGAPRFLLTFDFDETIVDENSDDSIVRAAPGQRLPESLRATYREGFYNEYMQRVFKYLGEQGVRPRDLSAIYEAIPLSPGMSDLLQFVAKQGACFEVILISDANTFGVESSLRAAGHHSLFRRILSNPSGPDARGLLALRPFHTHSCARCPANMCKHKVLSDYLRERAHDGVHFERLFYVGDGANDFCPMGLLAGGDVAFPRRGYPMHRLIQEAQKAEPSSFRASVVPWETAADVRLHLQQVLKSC
KCNK3 block = human KCNK3 channel inhibition, primary screen. CHO-KCNK3 thallium flux, FluxOR fluorescence; stronger effect = lower value. B-score at 10 µM. hit rate 0.84% among 340,000;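 active means B-score under library mean minus 4 SD, starting fluorescence ratio at most library mean plus 5 SD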;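 further: more negative B-score means stronger inhibition of thallium flux through KCNK3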
hERG rescue = hERG (human) protection from proarrhythmic block. Q12809. CHO-hERG, FluxOR thallium flux, dofetilide IC70 present. activation (rescue from dofetilide block), less the hit threshold, % at 10 µM. hit rate 0.51% among 310,000. AID 1511;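 active means activation above the mean of controls blocked by dofetilide plus 5 SD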;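 further: thallium influx through hERG after potassium depolarization seen as dye fluorescence rise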
KCNQ1 block = blocks the human KCNQ1 potassium channel | P51787 | CHO-K1 KCNQ1, FluxOR thallium flux fluorescence; stronger effect = higher value | B-score at 10 µM | hit rate 1.3% among 310,000;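 active means compounds whose thallium flux B-score, printed positive for inhibition, exceeds three library SD while starting fluorescence stays within three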;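 further: channel opened by potassium depolarization with thallium stimulus after 20 min compound exposure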
KCNQ1 act = human KCNQ1 channel potentiation or activation | hit rate 0.35% among 310,000 | B-score at 10 µM | P51787 | AID 2648 | CHO-K1 KCNQ1, thallium flux FluxOR fluorescence; stronger effect = higher value;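 active means fluorescence ratio B-score, a plate-corrected score, at least three library SD, with initial intensity B-score within 5 SD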
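Assay system: stable KCNQ1 CHO-K1 line; medium: assay buffer, equal DMSO in all wells; timing: 90 min dye loading and 20 min compound exposure, both at room temperature; technique: kinetic FluxOR thallium fluorescence, 10-s 1-Hz baseline, 110-s post-stimulus read; read-out basis: B score of baseline-normalized fluorescence ratio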
KCNK9 inh = blocks the human KCNK9 two-pore domain potassium channel. HEK293 KCNK9, FluxOR thallium flux fluorescence; stronger effect = lower value. B-score at 10 µM. hit rate 1.2% among 310,000;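 active means ratio B-score over 3 SD below the library mean, with starting fluorescence within 5 SD of its mean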;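 further: negative B-score means less thallium flux so channel inhibition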
* = called active by the depositor; i = inactive; x = not tested or not shown.

SMILES	PHOSPHO1 block	KCNK3 block	hERG rescue	KCNQ1 block	KCNQ1 act	KCNK9 inh
CC(C)(C)n1nnnc1C(c1cccc(C#N)c1)N1CCCc2ccccc21 (centres undefined)	17.9	i	-1.5	i	i	i
Cn1c2ccccc2c(=O)c2cc(C#Cc3cccc(N)c3)ccc21	x	i	x	x	x	x
CCCCCC#CCC#CCC#CCC#CCCCC(=O)O	79.4*	x	-6.5	i	i	i
S=c1[nH]c(-c2ccccc2)cn1/N=C/c1cccc2ccccc12	-89.7	i	68.7*	i	14*	i
Cc1c(CN2CCC(n3nccc3NC(=O)C3CCOC3)CC2)[nH]c2ccccc12 (centres undefined)	65.8*	i	-4.7	i	i	i
Cc1ccn2c(C(=O)NNC(=O)Nc3ccc(Cl)cc3)c(C)nc2c1	26.5	i	-13.0	i	i	i
O=C(O)CC(NC(=O)C1CCCCC1)c1cc([N+](=O)[O-])ccc1Cl (centres undefined)	-18.8	i	-17.4	12*	i	i
Cc1[nH]nc(SCC(=O)N2CCCCC2)c1[N+](=O)[O-]	47.0	i	-5.0	i	10*	i
COc1cccc(NC(=O)C(C)OC(=O)c2n[nH]c3ccccc23)c1 (centres undefined)	x	i	x	x	x	x
CNc1nc(-c2ccccc2)[n+](-c2ccc(C)cc2)s1	89.9*	i	-7.2	i	i	i
O=C(Nc1cccc(F)c1)c1ccc(Br)o1	-3.7	i	-6.9	i	i	i
Cc1ccc(Nc2cc(C)c3c(O)cccc3n2)cc1C	12.9	i	-16.0	i	i	i
COc1ccc(/C=C(/C(=O)Nc2ccccc2C(=O)NC(C)C)c2ccccc2)cc1	-1.6	i	-13.3	6*	i	i
c1ccc(-c2csc(N3CCCCCC3)n2)cc1	21.1	i	-4.9	i	i	i
Cc1c(CNCCC2=CCCCC2)c(C(=O)O)c(C)n1Cc1ccccc1	-12.7	i	6.6*	i	i	i
O=S(=O)(Cc1ccccc1Cl)N1CCCCC1	8.7	i	1.9	i	i	i
Cc1ccc(C(=O)Nc2nc(-c3ccccc3)c(-c3ccccc3)o2)cc1	-11.7	i	-1.5	i	40*	i
CC1=NN(c2ccc(C(=O)O)c(N)c2)C(=O)C1	62.8*	i	-1.8	i	i	i
CCC(Sc1ncnc2sc(C)c(C)c12)C(=O)OC (centres undefined)	0.3	i	-5.8	i	i	i
CCOC(=O)C1=C(Cc2ccc(Cl)cc2)C(=O)c2ccccc2C1=O	-19.9	i	-8.5	10*	i	i
Cc1nnc(SCC(=O)Nc2nc(-c3ccccc3)cs2)n1N	68.8*	i	-9.6	i	i	i
CSc1nc2oc3c(c2c2nncn12)CC(C)(C)SC3	78.4*	i	-8.7	i	i	i
COc1ccc(NC(=O)COc2ccc(Br)cc2)c(OC)c1	60.0*	i	1.3	i	i	i
COc1ccc(-c2cccc(CCC(=O)N3CCN(c4cc(C)ccc4C)CC3)c2)cc1	x	i	x	x	x	x
N#Cc1c2ccc(OCC(N)=O)cc2n2ccccc12	45.6	i	-14.6	i	i	i
SMILES	PHOSPHO1 block	KCNK3 block	hERG rescue	KCNQ1 block	KCNQ1 act	KCNK9 inh
CCOC(=O)c1ccc2c(c1)nc(SCC(=O)c1ccco1)n2CC	78.9*	i	-7.0	i	i	i
CCOC(=O)CSc1nc2cc(C(=O)N3CCC(C(N)=O)CC3)ccc2c(=O)n1-c1ccccc1	-13.6	i	-18.7	i	i	i
CCCNC(=O)c1onc(CSc2ccc(Cl)cc2)c1C(=O)NCCOC	x	i	-5.1	i	i	i
Clc1ccc(/C=N/N2CCCCC2)cc1	65.4*	i	-7.6	i	i	i
CCCCNc1nc(=S)[nH]c2cc(OC)c(OC)cc12	52.7	i	-15.9	i	i	i
O=C(O)c1ccc(-c2cccc([N+](=O)[O-])c2)o1	15.9	i	-11.4	i	i	i
CSc1nnc(N2C(=O)C(O)=C(C(=O)c3ccco3)C2c2cccc(Cl)c2)s1 (centres undefined)	19.1	i	-21.4	9*	i	i

Compound activity deposited in PubChem by several laboratories.
